The nature of series [1]: Inhibition of IGF-1R phosphorylation in serum starved human HT-29 cells incubated for 1 hr by immunoblotting analysis. The format is cell-based. In outline:
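Cells starved overnight in basic medium with 0.5% FBS, incubated 1 h with compound or 0.1% DMSO, then stimulated 5 min at 37°C with human recombinant cognate ligand. Receptor immunoprecipitated from lysate and immunoblotted for phosphotyrosine; IC50 by nonlinear regression of percent inhibition, n = 4.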

Another series deals with LoVo. Put plainly: Antitumor activity against human LoVo cells xenografted in gamma-irradiation induced RH-rnu/rnu athymic rat assessed as tumor growth inhibition at 1.0 mg/kg, po administered once daily for 2 weeks and measured on day 14 relative to control. In kind it is functional. The note with it: light or radiation study, 336 h, read-out: TGI. Put shortly:
(§1)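 Rats were γ-irradiated with 7 Gy whole body, and 24 h later received s.c. tumor cells. Fragments (20-30 mg) from ~1,500 mm3 tumors were then implanted s.c. into irradiated athymic rats. Oral dosing at 0.2 or 1 mg/kg or vehicle ran once daily for 2 weeks from day 0. Tumors were measured with calipers twice weekly (length×width²×0.5). TGI% was taken versus vehicle on day 14 (BxPC-3: day 13), with an unpaired t test on RTV.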

In series [2] the test system is LS174T. Put plainly: Antitumor activity against human LS174T cells xenografted in gamma-irradiation induced RH-rnu/rnu athymic rat assessed as tumor growth inhibition at 0.2 mg/kg, po administered once daily for 2 weeks and measured on day 14 relative to control. The note with it: light or radiation study, 336 h, read-out: TGI. In kind it is functional. Put shortly: as §1

The subject of series [3] is LS174T. The series is described as follows: Antitumor activity against human LS174T cells xenografted in gamma-irradiation induced RH-rnu/rnu athymic rat assessed as tumor growth inhibition at 1.0 mg/kg, po administered once daily for 2 weeks and measured on day 14 relative to control. In kind it is functional. The note with it: light or radiation study, 336 h, read-out: TGI. In outline: as §1

The subject of series [4] is Calu-6. Put plainly: Antitumor activity against human Calu-6 cells xenografted in gamma-irradiation induced RH-rnu/rnu athymic rat assessed as tumor growth inhibition at 1.0 mg/kg, po administered once daily for 2 weeks and measured on day 14 relative to control. The format is functional. The note with it: Calu-6, light or radiation study, 336 h, read-out: TGI. Put shortly: as §1

For a further series, the system named is BXPC-3. The series is described as follows: Antitumor activity against human BXPC-3 cells xenografted in gamma-irradiation induced RH-rnu/rnu athymic rat assessed as tumor growth inhibition at 1.0 mg/kg, po administered once daily for 2 weeks and measured on day 13 relative to control. The format is functional. The note with it: BXPC-3, light or radiation study, 336 h, read-out: TGI. In outline: as §1

The next series deals with DU-145. The series is described as follows: Antitumor activity against human DU-145 cells xenografted in gamma-irradiation induced RH-rnu/rnu athymic rat assessed as tumor growth inhibition at 0.2 mg/kg, po administered once daily for 2 weeks and measured on day 14 relative to control. The note with it: DU-145, light or radiation study, 336 h, read-out: TGI. In kind it is functional. In outline:
as §1

A further series deals with PC-3. The series is described as follows: Antitumor activity against human PC-3 cells xenografted in gamma-irradiation induced RH-rnu/rnu athymic rat assessed as tumor growth inhibition at 1.0 mg/kg, po administered once daily for 2 weeks and measured on day 14 relative to control. In kind it is functional. The note with it: PC-3, light or radiation study, 336 h, read-out: TGI.

Series [5] relates to Calu-6. The series is described as follows: Antitumor activity against human Calu-6 cells xenografted in RH-rnu/rnu athymic rat assessed as larger enclosed median lumen area by the halos in tumor by measuring vessel diameter at 0.2 mg/kg, po administered for 14 days by H33342 dye based fluorescence microscopic analysis. The note with it: time 14 day. The format is functional. In outline:
(§2)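 Calu-6 tumor-bearing athymic rats, three per group, received oral drug at 0.2 or 1 mg/kg or vehicle on days 0-13. They were killed 1 min after i.v. H33342 at 20 mg/kg on day 13. 10 µm cryosections were cut from five tumor levels at least 200 µm apart and examined under UV epifluorescence. The major axis of fluorescent halos around vessels was measured by image analysis, with a Mann-Whitney test.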

In series [6] the test system is Calu-6. Put plainly: Antitumor activity against human Calu-6 cells xenografted in RH-rnu/rnu athymic rat assessed as larger enclosed median lumen area by the halos in tumor by measuring vessel diameter at 1 mg/kg, po administered for 14 days by H33342 dye based fluorescence microscopic analysis. The format is functional. The note with it: time 14 day. In outline: as §2

The test system of series [7] is Calu-6. The series is described as follows: Antitumor activity against human Calu-6 cells xenografted in RH-rnu/rnu athymic rat assessed as increased ratio of enlarged vessels with >100 uM diameter in tumor at 0.2 mg/kg, po administered for 14 days by H33342 dye based fluorescence microscopic analysis relative to control. In kind it is functional. The note with it: time 14 day. Put shortly: as §2

In series [8] the test system is Calu-6. Put plainly: Antitumor activity against human Calu-6 cells xenografted in RH-rnu/rnu athymic rat assessed as increased ratio of enlarged vessels with >100 uM diameter in tumor at 1 mg/kg, po administered for 14 days by H33342 dye based fluorescence microscopic analysis relative to control. In kind it is functional. The note with it: time 14 day. In outline:
as §2

For series [9], the system named is Calu-6. Put plainly: Antitumor activity against human Calu-6 cells xenografted in RH-rnu/rnu athymic rat assessed as decreased microvessel density at 0.2 mg/kg, po administered for 14 days by immunofluorescence staining analysis relative to control. The format is functional. More on the design: scale not given: the % may be the effect or the level left. The note with it: time 14 day.

Series [10] deals with Calu-6. The series is described as follows: Antitumor activity against human Calu-6 cells xenografted in RH-rnu/rnu athymic rat assessed as decreased microvessel density at 1 mg/kg, po administered for 14 days by immunofluorescence staining analysis relative to control. The format is functional. Details: scale not given: the % may be the effect or the level left. The note with it: time 14 day.

Series [11] is described as follows: AUC (0-infinity) in F344/N JcL-rnu athymic rat at 0.04 mg/kg, po measured upto 72 hrs by HPLC-MS/MS analysis. In kind it is ADME, organism-based. The note with it: in vivo. In outline: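 Female athymic rats, four per group, given a single oral dose suspended in 0.5% methyl cellulose in water. Tail-vein blood was drawn at set times up to 72 h. Serum was spiked with internal standard, deproteinated with acetonitrile and analysed by HPLC-MS/MS. AUCinf came from noncompartmental analysis.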

Series [12] is described as follows: Apparent oral clearance in F344/N JcL-rnu athymic rat at 0.04 mg/kg, po measured upto 72 hrs by HPLC-MS/MS analysis. The format is ADME, organism-based. The note with it: in vivo. Put shortly: (§3)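 Female F344/N JcL-rnu rats, four per group, single p.o. dose suspended in 0.5% methyl cellulose. Tail-vein blood sampled at set times to 72 h. Serum spiked with internal standard, deproteinated with acetonitrile, analysed by HPLC-MS/MS. Parameters derived by noncompartmental analysis.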

A short description of series [13]: Half life in F344/N JcL-rnu athymic rat at 0.2 mg/kg, po measured upto 72 hrs by HPLC-MS/MS analysis. In kind it is ADME, organism-based. The note with it: in vivo. In outline:
as §3

Series [14] is described as follows: Tmax in F344/N JcL-rnu athymic rat at 0.04 mg/kg, po measured upto 72 hrs by HPLC-MS/MS analysis. The format is ADME, organism-based. The note with it: in vivo. Put shortly:
as §3

A short description of series [15]: Tmax in F344/N JcL-rnu athymic rat at 1 mg/kg, po measured upto 72 hrs by HPLC-MS/MS analysis. The format is ADME, organism-based. The note with it: in vivo. In outline:
as §3

Series [16] can be described thus: Minimum concentration at steady state in F344/N JcL-rnu athymic rat at 0.2 mg/kg/day, po measured upto 72 hrs by HPLC-MS/MS analysis. The format is ADME, organism-based. The note with it: in vivo. Put shortly:
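Steady-state serum levels for repeated oral 0.2 mg/kg daily dosing were simulated from single-dose serum data (female F344/N JcL-rnu rats, four per group, tail-vein sampling to 72 h, HPLC-MS/MS, noncompartmental analysis), not measured directly.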

The test system of series [17] is A549. Put plainly: Antitumor activity against human A549 cells xenografted in F344/N Jcl-rnu athymic rat assessed as tumor regression at 1.0 mg/kg, po relative to control.
In series [18] the test system is A549. Put plainly: Antitumor activity against human A549 cells xenografted in F344/N Jcl-rnu athymic rat assessed as reduction in number of CD31-positive cells in viable regions of tumor at 0.04 mg/kg, po administered once daily for 7 days by immunofluorescence staining analysis relative to control. The note with it: time 7 day.

Experimental findings from ChEMBL document CHEMBL5661970 (Cancer Res, 2006) are described below.

Each structure is given as a SMILES string.

Take `COc1cc2nccc(Oc3ccc(NC(=O)Nc4cc(C)on4)c(Cl)c3)c2cc1OC` [TIVOZANIB]: the IC50 entry in [1] is given as “Not Determined(Insoluble)”. For the same molecule, the inhibition in vivo at 1 mg/kg with LoVo is greater than 100%; in the series with LS174T [3], 99.7%; with Calu-6 [4], 99.2%; with BXPC-3, 93.5%; with PC-3, 95.9%. For the same molecule, the inhibition in vivo at 0.2 mg/kg worked out at 85.7% in the series with LS174T [2] and 90.6% in the series with DU-145. Also, the Activity with Calu-6 [5] came out at 57.9 um; with Calu-6 [6], 65.8 um; in the series on Calu-6 [7], 24.3%; in the series on Calu-6 [8] it was 30.3%; in the series on Calu-6 [9], 42.5%; with Calu-6 [10], 71.2%. Also, the Activity in the series with A549 [18] is reported as 15.7%. In series [11], this molecule had an AUC(0-inf) of 340 ng·h/mL. Moreover, the CL/F in series [12] was 2.03 mL/min/kg. In series [13], this molecule gave a half-life of 7.78 h. The Tmax in [14] came to 3.63 h; in series [15], 4.25 h. Further, the Cminss in [16] was determined as 22.2 ng/mL. The tumor regression % at 1 mg/kg in the series with A549 [17] stood at 33%.
